In series [1] the test system is Cryptococcus neoformans (ATCC 90113). The series can be described thus: Antimicrobial susceptibility assay, C. neoformans. It counts as cell-based. The settings on record: Cryptococcus neoformans. In short, it runs like this:
(§1)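 Yeasts were tested by a modified CLSI broth-dilution method, with growth monitored by optical density. Amphotericin B was the drug control in each assay. IC50 (50% inhibition vs controls) was curve-fitted from duplicate readings. MIC is the lowest concentration allowing no detectable growth. For MFC, 5 μL from each clear well was plated on agar and incubated until growth was seen.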

Series [2] relates to Aspergillus fumigatus (ATCC 204305). Kind of series: Antimicrobial susceptibility assay, A. fumigatus. The following applies: Aspergillus fumigatus. It counts as cell-based. Summed up:
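Broth-dilution susceptibility test in medium with 5% Alamar Blue for growth detection. Amphotericin B was the drug control in each assay. IC50 (50% inhibition vs controls) was curve-fitted from duplicate readings. MIC is the lowest concentration with no detectable growth. For MFC, 5 μL from each clear well was moved to agar and incubated until growth appeared.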

Series [3] deals with Leishmania donovani axenic amastigotes. The series can be described thus: Antileishmanial assay, axenic amastigotes. The settings on record: for IC90: Leishmania donovani, 72 h, read-out: Leishmania donovani Axenic Amastigotes IC90; for Leishmania donovani Axenic Amastigotes IC50: 37 °C, 72 hours, mean ± S.D. of three observations. It counts as cell-based.
Series [4] is described as follows: Cytotoxicity to PMA transformed THP1 cells. The format is cell-based. The settings on record: human.
For series [5], the system named is Candida albicans (ATCC 90028). The series can be described thus: Antimicrobial susceptibility assay, C. albicans. The settings on record: Candida albicans. The format is cell-based. In short, it runs like this: as §1
Series [6] relates to Leishmania donovani amastigotes in THP1 macrophage cultures. The series can be described thus: Antileishmanial macrophage-amastigote assay. It counts as cell-based. The settings on record: mean ± S.D. of three observations; for IC50: Leishmania donovani, THP-1, read-out: Leishmania donovani Macrophage-Amastigotes IC50, amastigotes in THP1 macrophage cultures.
Series [7] has as its system Plasmodium falciparum W2 (chloroquine-resistant clone). Kind of series: In vitro antiplasmodial assay. The settings on record: Plasmodium falciparum, W2, read-out: P. falciparum W2 IC50. It counts as cell-based.
Series [8] relates to Plasmodium falciparum D6 (chloroquine-sensitive clone). Kind of series: In vitro antiplasmodial assay. It counts as cell-based. The settings on record: Plasmodium falciparum, D6, read-out: P. falciparum D6 IC50.
Series [9] concerns Staphylococcus aureus (ATCC 29213). Kind of series: Antimicrobial susceptibility assay, S. aureus. It counts as cell-based. The settings on record: Staphylococcus aureus. In short, it runs like this: (§2)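 Bacteria were tested by a modified CLSI broth-dilution method, with growth read as optical density. Ciprofloxacin was the drug control in each assay. IC50 (50% inhibition relative to controls) was fitted from duplicate readings. MIC is the lowest concentration with no detectable growth. For MBC, 5 μL from each clear well was transferred to agar and incubated until growth appeared.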

In series [10] the test system is Mycobacterium intracellulare (ATCC 23068). The series can be described thus: Antimicrobial susceptibility assay, M. intracellulare. It counts as cell-based. The settings on record: Mycobacterium intracellulare. In short, it runs like this:
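Mycobacterium intracellulare (ATCC 23068) was tested by a modified broth susceptibility method, with growth detected in medium containing 5% Alamar Blue. IC50 was fitted against untreated controls from duplicate readings. MIC was taken as the lowest concentration with no detectable growth. For MBC, clear wells were subcultured onto agar and incubated until growth appeared. Ciprofloxacin was included as the drug control in each assay.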

Series [11] deals with methicillin-resistant S aureus (MRSA, ATCC 33591). Kind of series: Antimicrobial susceptibility assay, MRSA. The settings on record: Staphylococcus aureus, ATCC33591|MRSA. It counts as cell-based, Staphylococcus aureus. Summed up:
as §2

Series [12] relates to Leishmania donovani promastigotes. The series can be described thus: Antileishmanial assay, promastigotes. It counts as cell-based. The following applies: for IC90: Leishmania donovani, 72 h, read-out: Leishmania donovani Promastigotes IC90; for Leishmania donovani Promastigotes IC50: 26 °C, 72 hours, mean ± S.D. of three observations.
In series [13] the test system is Plasmodium falciparum W2 (chloroquine-resistant clone). The following applies: data reported previously; cited from earlier work.
In series [14] the test system is Plasmodium falciparum D6 (chloroquine-sensitive clone). The following applies: data reported previously; cited from earlier work.
The test system of the next series is VERO cells. The settings on record: VERO cells cytotoxicity; data reported previously; cited from earlier work.
The conditions of series [15]: quoted as basis for basifying to pH 11; no reference given; cited from earlier work.

≈ marks a conversion by molar mass, not a printed value.

For the compound `C[C@@H]1[C@H](O)[C@@H](C)/C=C/C=C/C=C/C=C/C=C/C=C/C=C/[C@H](O[C@@H]2O[C@H](C)[C@@H](O)[C@H](N)[C@@H]2O)C[C@@H]2O[C@](O)(C[C@@H](O)C[C@@H](O)[C@H](O)CC[C@@H](O)C[C@@H](O)CC(=O)O[C@H]1C)C[C@H](O)[C@H]2C(=O)O` [Amphotericin B, reference compound], the IC50 (commonly the concentration that inhibits the measured activity by half) in series [1] (ATCC90113, read-out: C. neoformans IC50) is 0.32 µg/mL (≈ 0.346 µM); in series [2] (ATCC204305, read-out: A. fumigatus IC50) it was 0.72 µg/mL (≈ 0.779 µM); in series [4] (PMA transformed THP1 cells), 3.34 ± 0.41 µg/mL (≈ 3.61 µM); in [5] (ATCC90028, read-out: C. albicans IC50), 0.13 µg/mL (≈ 0.141 µM); in series [6], 0.14 ± 0.02 µg/mL (≈ 0.152 µM). For the same compound, the MFC stood at 1.25 µg/mL (≈ 1.35 µM) in series [1] (ATCC90113, read-out: C. neoformans MFC); 2.5 µg/mL (≈ 2.71 µM) in series [2] (ATCC204305, read-out: A. fumigatus MFC); 0.63 µg/mL (≈ 0.682 µM) in series [5] (ATCC90028, read-out: C. albicans MFC). Moreover, the minimum inhibitory concentration (MIC) (commonly the lowest concentration found to suppress growth) in series [1] (ATCC90113, read-out: C. neoformans MIC) is 1.25 µg/mL (≈ 1.35 µM); in series [2] (ATCC204305, read-out: A. fumigatus MIC) it was 1.25 µg/mL (≈ 1.35 µM). Further, the IC90 (usually the point of the concentration-response curve where the effect stands at 90%) in [3] is 0.97 ± 0.14 µg/mL (≈ 1.05 µM); in [4] (PMA transformed THP1 cells) it was 8.05 ± 1.33 µg/mL (≈ 8.71 µM).

As to `C[C@@H]1CC[C@H]2[C@@H](C)C(=O)O[C@@H]3O[C@@]4(C)CC[C@@H]1[C@]32OO4` [Artemisinin], the 50% inhibitory concentration (IC50) in series [7] amounted to 0.017 µg/mL (≈ 0.0602 µM); in [8], 0.016 µg/mL (≈ 0.0567 µM).

Regarding `CCN(CC)CCCC(C)Nc1ccnc2cc(Cl)ccc12` (stereo not shown) [Chloroquine], the values for the IC50 in series [7] and in [8] were 0.14 µg/mL (≈ 0.438 µM) and 0.017 µg/mL (≈ 0.0531 µM), respectively.

`O=C(O)c1cn(C2CC2)c2cc(N3CCNCC3)c(F)cc2c1=O` [Ciprofloxacin, reference compound]: the half-inhibitory concentration (IC50) was found to be 0.1 µg/mL (≈ 0.302 µM) in series [9] (ATCC29213, read-out: S. aureus IC50); 0.25 µg/mL (≈ 0.754 µM) in [10] (ATCC23068, read-out: M. intracellulare IC50); 0.08 µg/mL (≈ 0.241 µM) in series [11] (read-out: MRSA IC50). In addition, the MBC (as a rule, the lowest tested concentration that kills the bacteria rather than only halting them) is greater than 20 µg/mL in [9] (ATCC29213, read-out: S. aureus MBC); greater than 20 µg/mL in series [10] (ATCC23068, read-out: M. intracellulare MBC); 1 µg/mL (≈ 3.02 µM) in series [11] (read-out: MRSA MBC). For the same compound, the minimal inhibitory concentration (MIC) in series [10] (ATCC23068, read-out: M. intracellulare MIC) turned out to be 0.5 µg/mL (≈ 1.51 µM); in series [11] (read-out: MRSA MIC), 0.25 µg/mL (≈ 0.754 µM).

Take `C[C@@H]1N[C@H](CCCCCCCCCCc2cc(CCCCCCCCCC[C@@H]3CC[C@H](O)[C@@H](C)N3)c3[n+](c2)CCC3)CC[C@H]1O` [Compound 2, prosopilosidine]: the results for the IC90 in [12], in series [3] and in [4] (PMA transformed THP1 cells) were 4.17 ± 0.54 µg/mL, 25.4 ± 5.3 µg/mL and greater than 20 µg/mL, respectively. Further, in series [13], the “P. falciparum W2 IC50” value is 0.095 ± 0.002 µg/mL. Besides, the 50% inhibitory concentration (IC50) worked out at 9.49 ± 2.25 µg/mL in [4] (PMA transformed THP1 cells) and 3.23 ± 0.54 µg/mL in [6]. Also, the “P. falciparum D6 IC50” value in series [14] is 0.039 ± 0.002 µg/mL. The “VERO IC50” value in the series with VERO cells is greater than 23.8 µg/mL.

For `C[C@@H]1N[C@H](CCCCCCCCCCC2=C[C@@H](CCCCCCCCCC[C@@H]3CC[C@@H](O)[C@H](C)N3)[C@@H]3CCCN3C2)CC[C@H]1O` [Compound 3, prosopilosine], in series [12], the “Leishmania donovani Promastigotes IC50” value is 0.17 ± 0.05 µg/mL and the IC90 came out at 6.33 ± 1.07 µg/mL (≈ 10 µM). In series [3], the “Leishmania donovani Axenic Amastigotes IC50” value was found to be 0.98 ± 0.12 µg/mL and the IC90 amounted to 6.49 ± 0.84 µg/mL (≈ 10.3 µM). In addition, in series [4], the midpoint of inhibition, the IC50, lay at 2.33 ± 0.51 µg/mL (≈ 3.7 µM) and the IC90 turned out to be 3.89 ± 0.51 µg/mL (≈ 6.17 µM).

As to `C[C@@H]1N[C@H](CCCCCCCCCCc2cc(CCCCCCCCCC[C@H]3CC[C@@H](O)[C@@H](C)N3)c[n+]3c2CCC3)CC[C@H]1O` [Compound 5, isoprosopilosidine], the 90% effect concentration (IC90) in series [12] came to 4.52 ± 0.74 µg/mL; in [3], 24.8 ± 3.7 µg/mL; in series [4] (PMA transformed THP1 cells), 19 µg/mL. For the same compound, the figures for the IC50 in [4] (PMA transformed THP1 cells) and in series [6] were 7.92 ± 1.22 µg/mL and 5.87 ± 0.76 µg/mL, respectively.

Take `C[C@H]1N[C@@H](CCCCCCCCCCC2=C[C@@H](CCCCCCCCCC[C@H]3CC[C@@H](O)[C@@H](C)N3)[C@@H]3CCCN3C2)CC[C@H]1O` [Compound 6, juliprosopine]: in series [12], the “Leishmania donovani Promastigotes IC50” value amounted to 0.29 ± 0.05 µg/mL and the concentration for an effect of 90% (IC90) stood at 1.14 ± 0.21 µg/mL (≈ 1.81 µM). In series [13], the “P. falciparum W2 IC50” value is 0.38 ± 0.05 µg/mL. Also, in [3], the “Leishmania donovani Axenic Amastigotes IC50” value was 1.92 ± 0.19 µg/mL and the IC90 was 6.25 ± 0.47 µg/mL (≈ 9.92 µM). In series [4], this compound returned an IC50 of 3.43 ± 0.32 µg/mL (≈ 5.44 µM) and a 90% effect concentration (IC90) of 7.89 ± 1.2 µg/mL (≈ 12.5 µM). In addition, the “P. falciparum D6 IC50” value in series [14] was 0.22 ± 0.025 µg/mL. Also, the “VERO IC50” value with VERO cells was 5 µg/mL.

Take `N=C(N)c1ccc(OCCCCCOc2ccc(C(=N)N)cc2)cc1` [Pentamidine, reference compound]: the “Leishmania donovani Promastigotes IC50” value in series [12] is 1.06 ± 0.32 µg/mL. Further, the 90% effect concentration (IC90) was 3.86 ± 0.41 µg/mL (≈ 11.3 µM) in series [12], 14.7 ± 2.2 µg/mL (≈ 43.2 µM) in series [3] and greater than 20 µg/mL in series [4] (PMA transformed THP1 cells). In addition, the “Leishmania donovani Axenic Amastigotes IC50” value in series [3] turned out to be 2.09 ± 0.37 µg/mL. For the same compound, the half-inhibitory concentration (IC50) was greater than 20 µg/mL in series [4] (PMA transformed THP1 cells) and 3 µg/mL (≈ 8.81 µM) in series [6]. In series [6] (amastigotes in THP1 macrophage cultures), the “Leishmania donovani Macrophage-Amastigotes IC50” value was 2.97 ± 0.44 µg/mL.

On to `NCCc1c[nH]c2ccccc12` [tryptamine], for which, in series [15], the pKa (commonly the negative logarithm of the acid dissociation constant) was 10.2.

Source of the values: paper PMC3700807 (Planta medica, 2011).
